Test results published in ChEMBL document CHEMBL2069278, “Novel substituted benzothiophene and thienothiophene carboxanilides and quinolones: synthesis, photochemical synthesis, DNA-binding properties, antitumor evaluation and 3D-derived QSAR analysis” (J Med Chem, 2012).
Activity calls are given as the source filed them. The rule behind the calls is not given here.

Test system: MOLT-4
Test: Cytotoxicity against human MOLT4 cells after 72 hrs by MTT assay
Assay type: functional, cell-based
Conditions: MOLT-4, 72 h
Procedure, shortened: (§1)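 Cells seeded on day 0 at 1 × 10^4 to 3 × 10^4 cells/mL (adherent lines in DMEM, MOLT-4 in suspension in RPMI, 10% FBS, 37 °C, 5% CO2); 10-fold dilutions 10−8–10−4 M for 72 h; MTT, OD 570 nm; percentage growth versus time-zero and control; IC50 by linear regression; quadruplicate, at least two experiments.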

In order of rising IC50:
1. O=c1[nH]c2ccccc2c2c1sc1cc(C3=NCCN3)ccc12  800 nM
2. CN(C)CCCNC(=O)c1ccc2[nH]c(=O)c3sc4ccccc4c3c2c1  1000 nM
3. CCOC(=O)c1ccc2c(c1)sc1c(=O)[nH]c3ccc(C(=O)NCCCN(C)C)cc3c12  1000 nM
4. Cc1ccc2c(c1)sc1c(=O)[nH]c3ccc(C(=O)NCCCN(C)C)cc3c12  1000 nM
5. CN(C)CCCNC(=O)c1ccc2[nH]c(=O)c3sc4cc([N+](=O)[O-])ccc4c3c2c1  2000 nM
6. Cn1c(=O)c2sc3sccc3c2c2cc(C3=NCCN3)ccc21  2000 nM
7. Cn1c(=O)c2sc3sccc3c2c2cc(C#N)ccc21  4800 nM
8. Cn1c(=O)c2sc3ccccc3c2c2cc(C#N)ccc21  8700 nM

Test system: HCT-116
Test: Cytotoxicity against human HCT116 cells after 72 hrs by MTT assay
Assay type: functional, cell-based
Conditions: HCT-116, 72 h
Procedure, shortened: as §1

`Cn1c(=O)c2sc3ccccc3c2c2cc(C#N)ccc21` and `Cn1c(=O)c2sc3sccc3c2c2cc(C#N)ccc21` cannot be ordered by IC50: greater than 10000 nM for the first, greater than 10000 nM for the second.

First: CN(C)CCCNC(=O)c1ccc2[nH]c(=O)c3sc4cc([N+](=O)[O-])ccc4c3c2c1
Second: Cc1ccc2c(c1)sc1c(=O)[nH]c3ccc(C(=O)NCCCN(C)C)cc3c12
The IC50 of the first is 2-fold higher: 2000 nM for the first, 1000 nM for the second. The second is the more potent here.

Compared with `CN(C)CCCNC(=O)c1ccc2[nH]c(=O)c3sc4ccccc4c3c2c1`, `CCOC(=O)c1ccc2c(c1)sc1c(=O)[nH]c3ccc(C(=O)NCCCN(C)C)cc3c12` is 2-fold higher in IC50: 1000 nM for the first, 2000 nM for the second.

Going from `CN(C)CCCNC(=O)c1ccc(NC(=O)c2sc3ccccc3c2Cl)cc1` to `O=c1[nH]c2ccccc2c2c1sc1cc(C3=NCCN3)ccc12`, the IC50 falls from 7000 nM to 1300 nM (5.4-fold). The second is the more potent here.

Work on `Cn1c(=O)c2sc3sccc3c2c2cc(C3=NCCN3)ccc21` yielded an IC50 of 1000 nM.

Test system: SW-620
Test: Cytotoxicity against human SW620 cells after 72 hrs by MTT assay
Assay type: functional, cell-based
Conditions: SW-620, 72 h
Procedure, shortened: as §1

`Cn1c(=O)c2sc3ccccc3c2c2cc(C#N)ccc21` and `Cn1c(=O)c2sc3sccc3c2c2cc(C#N)ccc21` cannot be ordered by IC50: greater than 10000 nM for the first, greater than 10000 nM for the second.

First: CN(C)CCCNC(=O)c1ccc2[nH]c(=O)c3sc4cc([N+](=O)[O-])ccc4c3c2c1
Second: Cc1ccc2c(c1)sc1c(=O)[nH]c3ccc(C(=O)NCCCN(C)C)cc3c12
The IC50 of the first is 5-fold higher: 2000 nM for the first, 400 nM for the second.

`CN(C)CCCNC(=O)c1ccc2[nH]c(=O)c3sc4ccccc4c3c2c1` and `CCOC(=O)c1ccc2c(c1)sc1c(=O)[nH]c3ccc(C(=O)NCCCN(C)C)cc3c12` are the same in IC50: 1000 nM for the first, 1000 nM for the second.

Compared with `O=c1[nH]c2ccccc2c2c1sc1cc(C3=NCCN3)ccc12`, `Cn1c(=O)c2sc3sccc3c2c2cc(C3=NCCN3)ccc21` is 4-fold lower in IC50: 1200 nM for the first, 300 nM for the second. The second is the more potent here.

Test system: MCF7
Test: Cytotoxicity against human MCF7 cells after 72 hrs by MTT assay
Assay type: functional, cell-based
Conditions: MCF7, 72 h
Procedure, shortened: as §1

`Cn1c(=O)c2sc3ccccc3c2c2cc(C#N)ccc21` and `Cn1c(=O)c2sc3sccc3c2c2cc(C#N)ccc21` cannot be ordered by IC50: greater than 10000 nM for the first, greater than 10000 nM for the second.

First: CN(C)CCCNC(=O)c1ccc2[nH]c(=O)c3sc4cc([N+](=O)[O-])ccc4c3c2c1
Second: Cc1ccc2c(c1)sc1c(=O)[nH]c3ccc(C(=O)NCCCN(C)C)cc3c12
The IC50 of the first is 1.5-fold higher: 3000 nM for the first, 2000 nM for the second.

Going from `CN(C)CCCNC(=O)c1ccc2[nH]c(=O)c3sc4ccccc4c3c2c1` to `CCOC(=O)c1ccc2c(c1)sc1c(=O)[nH]c3ccc(C(=O)NCCCN(C)C)cc3c12`, the IC50 rises from 2000 nM to 3000 nM (1.5-fold).

Going from `CN(C)CCCNC(=O)c1ccc(NC(=O)c2sc3ccccc3c2Cl)cc1` to `O=c1[nH]c2ccccc2c2c1sc1cc(C3=NCCN3)ccc12`, the IC50 falls from 7000 nM to 1500 nM (4.7-fold). The second is the more potent here.

Work on `Cn1c(=O)c2sc3sccc3c2c2cc(C3=NCCN3)ccc21` yielded an IC50 of 2000 nM.

Test system: NCI-H460
Test: Cytotoxicity against human H460 cells after 72 hrs by MTT assay
Assay type: functional, cell-based
Conditions: NCI-H460, 72 h
Procedure, shortened: as §1

`Cn1c(=O)c2sc3ccccc3c2c2cc(C#N)ccc21` and `Cn1c(=O)c2sc3sccc3c2c2cc(C#N)ccc21` cannot be ordered by IC50: greater than 10000 nM for the first, greater than 10000 nM for the second.

Going from `CN(C)CCCNC(=O)c1ccc2[nH]c(=O)c3sc4cc([N+](=O)[O-])ccc4c3c2c1` to `Cc1ccc2c(c1)sc1c(=O)[nH]c3ccc(C(=O)NCCCN(C)C)cc3c12`, the IC50 falls from 23000 nM to 2000 nM (12-fold). The second is the more potent here.

Going from `CN(C)CCCNC(=O)c1ccc2[nH]c(=O)c3sc4ccccc4c3c2c1` to `CCOC(=O)c1ccc2c(c1)sc1c(=O)[nH]c3ccc(C(=O)NCCCN(C)C)cc3c12`, the IC50 rises from 2000 nM to 3000 nM (1.5-fold). The first is the more potent here.

First: CN(C)CCCNC(=O)c1ccc(NC(=O)c2sc3ccccc3c2Cl)cc1
Second: O=c1[nH]c2ccccc2c2c1sc1cc(C3=NCCN3)ccc12
The IC50 of the first is 2.5-fold higher: 3000 nM for the first, 1200 nM for the second. The second is the more potent here.

In the case of `Cn1c(=O)c2sc3sccc3c2c2cc(C3=NCCN3)ccc21`, the IC50 is reported as 1000 nM.

Test system: Nucleic Acid
Test: Binding affinity to radiolabeled Pvu2 DNA after 15 mins by Dnase1 footprinting assay
Assay type: nucleic-acid assay
Conditions: not given
Procedure, shortened: (§2)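 265 bp EcoRI/PvuII pBluescript fragment, 3′-end labeled with α-[32P]dATP by Klenow. Compounds at increasing concentrations pre-equilibrated with DNA 15 min at 37 °C, then DNase I (final 0.002 unit/mL) in 20 mM NaCl, 2 mM MgCl2, 2 mM MnCl2, pH 7.3, 4 min digestion; products resolved on denaturing 8% polyacrylamide/8 M urea gel, G-track for base positions.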

In the case of `O=c1[nH]c2ccccc2c2c1sc1cc(C3=NCCN3)ccc12`, the Activity is reported as “Active”.

Target: T1, DNA topoisomerase 1 (Homo sapiens) (UniProt P11387)
T1 sequence (whole entry): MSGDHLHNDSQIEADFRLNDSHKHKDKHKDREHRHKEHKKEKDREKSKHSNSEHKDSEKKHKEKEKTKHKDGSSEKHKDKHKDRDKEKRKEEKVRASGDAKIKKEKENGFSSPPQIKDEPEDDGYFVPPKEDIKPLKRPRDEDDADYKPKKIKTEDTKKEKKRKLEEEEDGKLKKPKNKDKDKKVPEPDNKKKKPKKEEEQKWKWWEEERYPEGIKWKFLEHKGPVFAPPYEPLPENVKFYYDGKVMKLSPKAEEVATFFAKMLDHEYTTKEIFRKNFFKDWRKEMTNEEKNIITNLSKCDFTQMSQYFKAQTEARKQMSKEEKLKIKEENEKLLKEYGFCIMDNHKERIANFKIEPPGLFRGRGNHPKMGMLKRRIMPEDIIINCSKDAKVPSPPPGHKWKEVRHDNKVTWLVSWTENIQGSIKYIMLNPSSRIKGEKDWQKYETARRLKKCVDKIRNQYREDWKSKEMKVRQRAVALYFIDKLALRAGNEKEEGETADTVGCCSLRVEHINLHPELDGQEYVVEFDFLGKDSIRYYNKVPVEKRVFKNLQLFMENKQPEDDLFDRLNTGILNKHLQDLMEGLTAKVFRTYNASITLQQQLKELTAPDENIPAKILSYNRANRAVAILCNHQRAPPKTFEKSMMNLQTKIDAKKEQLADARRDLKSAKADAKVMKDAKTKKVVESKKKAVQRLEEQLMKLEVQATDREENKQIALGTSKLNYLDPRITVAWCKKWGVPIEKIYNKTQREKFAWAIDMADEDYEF
Test: Inhibition of human topoisomerase 1-mediated DNA cleavage at 10 uM incubated for 45 mins followed by enzyme addition measured after 30 mins by agarose gel electrophoresis
Conditions: not given
Procedure, shortened: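 Topo I cleavage run like the relaxation assay (pUC19, 4 units human topoisomerase I, 37 °C, 45 min; SDS/proteinase K stop), but samples run on 1% agarose gel containing ethidium bromide; camptothecin 20 μM as poisoning control.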

With `O=c1[nH]c2ccccc2c2c1sc1cc(C3=NCCN3)ccc12` the inhibition was “Active”.

Target: DNA topoisomerase 2-alpha (Homo sapiens) (UniProt P11388)
Sequence (P11388 whole entry): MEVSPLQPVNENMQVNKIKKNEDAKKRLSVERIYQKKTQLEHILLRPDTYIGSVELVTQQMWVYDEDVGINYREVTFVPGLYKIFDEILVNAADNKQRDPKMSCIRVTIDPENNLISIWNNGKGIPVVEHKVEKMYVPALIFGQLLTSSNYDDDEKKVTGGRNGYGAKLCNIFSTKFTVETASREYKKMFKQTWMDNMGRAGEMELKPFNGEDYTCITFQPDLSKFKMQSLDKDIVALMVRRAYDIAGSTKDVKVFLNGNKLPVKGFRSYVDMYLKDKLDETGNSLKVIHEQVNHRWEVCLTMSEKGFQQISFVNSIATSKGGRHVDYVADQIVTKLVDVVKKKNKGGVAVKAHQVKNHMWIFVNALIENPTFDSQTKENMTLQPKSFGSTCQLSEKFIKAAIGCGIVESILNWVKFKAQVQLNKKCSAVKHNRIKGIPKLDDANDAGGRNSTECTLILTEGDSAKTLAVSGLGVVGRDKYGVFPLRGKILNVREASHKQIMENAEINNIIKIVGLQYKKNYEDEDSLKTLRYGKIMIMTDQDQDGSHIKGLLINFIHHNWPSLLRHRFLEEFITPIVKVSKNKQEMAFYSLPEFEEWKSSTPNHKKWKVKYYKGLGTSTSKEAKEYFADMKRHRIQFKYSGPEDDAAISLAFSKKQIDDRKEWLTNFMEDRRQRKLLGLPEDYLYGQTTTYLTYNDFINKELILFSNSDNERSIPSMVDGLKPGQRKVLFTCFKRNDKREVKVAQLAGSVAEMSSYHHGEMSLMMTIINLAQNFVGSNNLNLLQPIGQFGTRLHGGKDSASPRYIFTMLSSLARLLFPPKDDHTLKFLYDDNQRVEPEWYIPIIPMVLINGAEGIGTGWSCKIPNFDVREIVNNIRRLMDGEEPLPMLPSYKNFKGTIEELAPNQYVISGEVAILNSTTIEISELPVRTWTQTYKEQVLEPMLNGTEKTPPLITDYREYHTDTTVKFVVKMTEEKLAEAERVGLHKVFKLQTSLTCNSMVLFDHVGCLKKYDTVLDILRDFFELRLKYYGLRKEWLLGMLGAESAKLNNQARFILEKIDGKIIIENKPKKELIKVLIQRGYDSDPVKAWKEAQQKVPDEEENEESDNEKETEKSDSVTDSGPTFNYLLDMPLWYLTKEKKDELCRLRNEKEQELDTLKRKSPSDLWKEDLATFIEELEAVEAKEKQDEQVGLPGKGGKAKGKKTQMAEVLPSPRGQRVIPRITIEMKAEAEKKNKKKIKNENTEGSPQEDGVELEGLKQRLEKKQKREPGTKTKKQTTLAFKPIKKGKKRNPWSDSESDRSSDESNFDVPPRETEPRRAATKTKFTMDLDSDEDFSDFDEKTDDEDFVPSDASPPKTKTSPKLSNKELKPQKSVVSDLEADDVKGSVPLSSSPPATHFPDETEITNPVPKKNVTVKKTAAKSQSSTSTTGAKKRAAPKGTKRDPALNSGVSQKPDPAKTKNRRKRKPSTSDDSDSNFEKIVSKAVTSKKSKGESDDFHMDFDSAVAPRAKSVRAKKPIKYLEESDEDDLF
Test: Inhibition of human topoisomerase 2-mediated DNA cleavage at 50 uM incubated for 45 mins followed by enzyme addition measured after 30 mins by agarose gel electrophoresis
Conditions: not given
Procedure, shortened: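 Compounds (50 μM) incubated with 350 ng supercoiled pUC19 before topoisomerase II addition; gel quantified for percentage poisoning normalized to etoposide at the same concentration.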

With `COc1cc([C@@H]2c3cc4c(cc3[C@@H](O[C@@H]3O[C@@H]5CO[C@@H](C)O[C@H]5[C@H](O)[C@H]3O)[C@H]3COC(=O)[C@H]23)OCO4)cc(OC)c1O` the inhibition was “Active”.
In the case of `O=c1[nH]c2ccccc2c2c1sc1cc(C3=NCCN3)ccc12`, the inhibition is reported as “Active”.

Test system: Nucleic Acid
Test: Binding affinity to AT rich site of Pvu2 DNA by densitometric analysis
Assay type: nucleic-acid assay
Conditions: not given
Procedure, shortened: as §2

`O=c1[nH]c2ccccc2c2c1sc1cc(C3=NCCN3)ccc12` was tested, and the Activity was “inactive”.

Test system: Nucleic Acid
Test: Binding affinity to calf thymus DNA assessed as change in melting temperature at drug/base pair ratio of 0.25 by UV-visible spectrophotometric analysis
Assay type: nucleic-acid assay
Conditions: Bos taurus
Procedure, shortened: (§3)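 Melting: 20 μM CT-DNA or poly(dAdT)2 alone or with compound (drug/base pair ratio 0.01−0.5) in BPE buffer (6 mM Na2HPO4, 2 mM NaH2PO4, 1 mM EDTA, pH 7.1); A260 read each minute from 20 to 100 °C at 1 °C/min; Tm from midpoint of hyperchromic transition (first-derivative plots); ΔTm = Tm[drug+DNA] − Tm[DNA alone].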

`O=c1[nH]c2ccccc2c2c1sc1cc(C3=NCCN3)ccc12` showed a ΔTm of 11 °C.

Test system: Nucleic Acid
Test: Binding affinity to calf thymus DNA assessed as change in melting temperature at drug/base pair ratio of 0.5 by UV-visible spectrophotometric analysis
Assay type: nucleic-acid assay
Conditions: Bos taurus
Procedure, shortened: as §3

Work on `O=c1[nH]c2ccccc2c2c1sc1cc(C3=NCCN3)ccc12` yielded a ΔTm of 14.6 °C.

Target: T1, DNA topoisomerase 1 (Homo sapiens)
Test: Inhibition of human topoisomerase 1-mediated supercoiled pUC19 plasmid DNA relaxation at 0.5 to 2 uM incubated for 45 mins followed by enzyme addition measured after 30 mins by agarose gel electrophoresis
Conditions: not given
Procedure, shortened: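 Graded compound concentrations preincubated with supercoiled pUC19, then 4 units human topoisomerase I, 37 °C for 45 min in relaxation buffer; stopped with 0.25% SDS and 250 μg/mL proteinase K, 30 min at 50 °C; 1% agarose gel without ethidium bromide, 2 h at 120 V in TBE, then stained with ethidium bromide.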

In the case of `O=c1[nH]c2ccccc2c2c1sc1cc(C3=NCCN3)ccc12`, the inhibition is reported as “Active”.
